Results gathered from unrelated publications.
Target: Serine/threonine-protein kinase WNK3 (WNK3, Homo sapiens, UniProt Q9BYP7)

| Structure (SMILES) | test | setting | remaining binding |
| --- | --- | --- | --- |
| CCC(=O)N[C@H]1CC[C@@H](C(=O)N(C)c2ccc(-c3nc4ccccc4o3)cc2)C1 | cell-free assay, competition with immobilised ligand | 1 µM | 92% |
| O=C(c1ccc(Nc2ncc(Cl)c(-c3cc4ccccc4s3)n2)cc1)N1CCC(N2CCCC2)CC1 | binding, competition with immobilised ligand | 1 µM | 100% |
| CN(C)c1nccc(-c2cnc3ncccn23)n1 | binding | 1 µM | 67% |
| CN([C@@H]1CCc2c(CC(=O)O)c3cc(S(C)(=O)=O)ccc3n2C1)S(=O)(=O)c1ccc(F)cc1 | cell-free assay, competition with immobilised ligand | 1 µM | 83% |
| O=C(NCCCN1CCOCC1)c1ccc(Nc2nccc(-c3cc4ccccc4s3)n2)cc1 | binding, competition with immobilised ligand | 1 µM | 100% |
| COc1cnc(Nc2cccc(S(N)(=O)=O)c2)nc1N1CCN(c2ccccc2)C(=O)C1 | binding, competition with immobilised ligand | 1 µM | 97% |
| C=CC(=O)N1CCC(C(=O)NCC(=O)N2CCN(c3nc(-c4cnc(N)nc4C(F)F)nc(N4CCOCC4)n3)CC2)CC1 | binding, competition with immobilised ligand | 1 µM | 96% |
| CN(CCCC(F)(F)F)c1nccc(-c2cnn3ncccc23)n1 | binding | 1 µM | 100% |
| CO[C@@H](C)c1c(Nc2ccc([C@H](N(C)C(=O)C3CCS(=O)(=O)CC3)C(F)(F)F)cc2)cnc2cc(Cl)nn12 | cell-free assay, competition with immobilised ligand | 1 µM | 95% |
| CN(C)c1ncc(F)c(-c2cnn3ncccc23)n1 | binding | 1 µM | 90% |
| Cc1nccc(COC(=O)N2C[C@@H]3[C@@H](CNC(=O)c4ccc5[nH]nnc5c4)[C@@H]3C2)n1 | cell-free assay, competition with immobilised ligand | 1 µM | 91% |
| COc1ncc2cc3ccccc3nc2c1C#N | cell-free assay, competition with immobilised ligand | 5 µM | 96% |
| CC1=C(C#N)[C@@H](c2ccc3[nH]nc(C)c3c2)C(C#N)=C(c2ccc(Cl)cc2)N1 | cell-free assay, competition with immobilised ligand | 1 µM | 100% |
| CN(C)c1nccc(-c2cnn3ncccc23)n1 | binding | 1 µM | 100% |
| CN(c1ccnc(CNc2nc(Nc3ccc4c(c3)CC(=O)N4)ncc2C(F)(F)F)n1)S(C)(=O)=O | cell-free assay, competition with immobilised ligand | 1 µM | 79% |
| N[C@H]1CCN(c2nccc(-c3cnn4ncccc34)n2)C1 | binding | 1 µM | 90% |
| C[C@@H](c1ccc(-n2cnc3c(N)ncnc32)cc1)N1CCc2nn(C)c(Cc3ccccc3)c2C1=O | binding, competition with immobilised ligand | 0.1 µM | 100% |
| O=C(NCCCN1CCOCC1)c1ccc(Nc2ncc(Cl)c(-c3ccc(Cl)s3)n2)cc1 | binding, competition with immobilised ligand | 1 µM | 100% |
| F[C@@H]1CCN(c2nccc(-c3cnn4ncccc34)n2)C1 | binding | 1 µM | 100% |
| COc1cnc(Nc2cccc(S(N)(=O)=O)c2)nc1N1CCN(c2ccccc2)CC1 | binding, competition with immobilised ligand | 1 µM | 97% |
| COc1ccnn2ncc(-c3ccnc(N(C)C)n3)c12 | binding | 1 µM | 92% |
| O=C(Nc1c[nH]nc1C(=O)NC1CCNCC1)c1cc(F)cc(F)c1 | binding, competition with immobilised ligand | 1 µM | 100% |
